According to ChEMBL document CHEMBL1144541, “Antinociceptive and antiinflammatory activities and QSAR studies on 2-substituted-4,5-diphenyl-1H-imidazoles” (2007):

Columns and labels:
Format in all cases: functional
Mus musculus [1] = test: Antinociceptive activity in ip dosed Swiss albino mouse assessed as latency time after 60 mins by tail flick method
In short: (§1)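 Swiss albino mice (20–25 g) received compounds ip at 9.5–12.58 mg/kg in 0.2% Tween suspension. Tail-flick latency to radiant heat was measured, with stimulus intensity set to give a 3–4 s baseline. Readings were taken just before injection and at 15, 30, 60 and 120 min after. Significance was assessed by Student's t test.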

Mus musculus [2] = test: Antinociceptive activity in ip dosed Swiss albino mouse assessed as latency time after 120 mins by tail flick method; in short: as §1
Mus musculus [3] = test: Antinociceptive activity in ip dosed Swiss albino mouse assessed as latency time by hot plate method
In short: (§2)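 Swiss albino mice (20–25 g) were housed 7 days at 30 ± 1 °C before testing, in groups of six. Compounds were given ip at 9.5–12.58 mg/kg as a 0.2% Tween suspension. Mice were placed on a 55 ± 0.5 °C hot plate before dosing and at 15, 30, 60 and 120 min after dosing, with a 15 s cut-off. Significance was assessed by Student's t test.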

Mus musculus [4] = test: Antinociceptive activity in ip dosed Swiss albino mouse assessed as latency time after 15 mins by hot plate method; in short: as §2
Mus musculus [5] = test: Antinociceptive activity in ip dosed Swiss albino mouse assessed as latency time after 15 mins by tail flick method; in short: as §1
Mus musculus [6] = test: Antinociceptive activity in ip dosed Swiss albino mouse assessed as latency time after 120 mins by hot plate method; in short: as §2
Mus musculus [7] = test: Antinociceptive activity in ip dosed Swiss albino mouse assessed as latency time after 60 mins by hot plate method; in short: as §2
Mus musculus [8] = test: Antinociceptive activity in ip dosed Swiss albino mouse assessed as latency time by tail flick method; in short: as §1
Mus musculus [9] = test: Antinociceptive activity in ip dosed Swiss albino mouse assessed as latency time after 30 mins by tail flick method; in short: as §1
Rattus norvegicus [10] = test: Antiinflammatory activity assessed as reduction of carrageenan-induced paw volume in intraperitoneally dosed Wistar rat after 3 hrs; parameters: scale not given: the % may be the effect or the level left
In short: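 Wistar rats of either sex (120–150 g) were dosed ip with compounds at 9.5–12.58 mg/kg in 0.2% Tween suspension. After 1 h, 0.05 ml of 1.0% w/v carrageenan in 0.9% NaCl was injected into the left hind paw. Paw volume was measured by mercury-displacement plethysmometry before injection and at 1, 2 and 3 h. Percent inhibition of the 3 h swelling was calculated.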

Mus musculus [11] = test: Antinociceptive activity in ip dosed Swiss albino mouse assessed as latency time after 30 mins by hot plate method; in short: as §2
Rattus norvegicus [12] = test: Antiinflammatory activity assessed as reduction of carrageenan-induced paw volume in Wistar rat at 10 mg/kg, ip after 3 hrs; conditions: route intraperitoneal

O=[N+]([O-])c1ccccc1-c1nc(-c2ccccc2)c(-c2ccccc2)[nH]1
Activity (Mus musculus [1]): 4.38 s | Activity (Mus musculus [2]): 4.39 s | Activity (Mus musculus [3]): 4.5 s | Activity (Mus musculus [4]): 4.52 s | Activity (Mus musculus [5]): 4.1 s | Activity (Mus musculus [6]): 4.71 s | Activity (Mus musculus [7]): 4.67 s | Activity (Mus musculus [8]): 4.09 s | Activity (Mus musculus [9]): 4.38 s | Activity (Rattus norvegicus [10]): 30.24% | Activity (Mus musculus [11]): 4.62 s

C(=C\c1nc(-c2ccccc2)c(-c2ccccc2)[nH]1)/c1ccccc1
Activity (Mus musculus [1]): 4.68 s | Activity (Mus musculus [2]): 4.75 s | Activity (Mus musculus [3]): 4.67 s | Activity (Mus musculus [4]): 5.17 s | Activity (Mus musculus [5]): 4.28 s | inhibition in vivo at 10 mg/kg (Rattus norvegicus [12]): 55.8% | Activity (Mus musculus [6]): 6.12 s | Activity (Mus musculus [7]): 5.94 s | Activity (Mus musculus [8]): 4.16 s | Activity (Rattus norvegicus [10]): 55.82% | Activity (Mus musculus [11]): 5.58 s

COc1ccc(-c2nc(-c3ccccc3)c(-c3ccccc3)[nH]2)cc1
Activity (Mus musculus [1]): 9.17 s | Activity (Mus musculus [2]): 10.83 s | Activity (Mus musculus [3]): 4.87 s | Activity (Mus musculus [4]): 5.02 s | Activity (Mus musculus [5]): 4.98 s | inhibition in vivo at 10 mg/kg (Rattus norvegicus [12]): 86% | Activity (Mus musculus [6]): 10.87 s | Activity (Mus musculus [7]): 9.67 s | Activity (Mus musculus [8]): 4.58 s | Activity (Mus musculus [9]): 7.45 s | Activity (Rattus norvegicus [10]): 86.05% | Activity (Mus musculus [11]): 7.89 s

Clc1ccccc1-c1nc(-c2ccccc2)c(-c2ccccc2)[nH]1
Activity (Mus musculus [1]): 7.27 s | Activity (Mus musculus [2]): 8.85 s | Activity (Mus musculus [3]): 4.67 s | Activity (Mus musculus [4]): 4.62 s | Activity (Mus musculus [5]): 4.14 s | Activity (Mus musculus [6]): 9.01 s | Activity (Mus musculus [7]): 8.2 s | Activity (Mus musculus [8]): 4.2 s | Activity (Mus musculus [9]): 5.78 s | Activity (Rattus norvegicus [10]): 62.8% | Activity (Mus musculus [11]): 6.25 s

COc1ccc2c(c1)c(CC(=O)O)c(C)n2C(=O)c1ccc(Cl)cc1 [INDOMETHACIN]
inhibition in vivo at 10 mg/kg (Rattus norvegicus [12]): 95.3%
